Source: ChEMBL document CHEMBL4368886, “Design, synthesis, and biological activity of novel ammonium salts containing sterically hindered phenolic fragment and phosphoryl group” (Medchemcomm, 2018)
Values after ≈ are worked out from the molar mass of the structure shown. Active and inactive are the calls of the source. The calls are words filed in the database; no cut-off is given here.

Columns and labels:
Escherichia coli [1] = experiment: Bactericidal activity against Escherichia coli CDC F-50 measured after 4 hrs; assay type: functional
Procedure, shortened: (§1)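 Microbicidal (bactericidal/fungicidal) concentration, killing of microbial cells, determined per literature procedures; tests in duplicate, repeated twice.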

Candida albicans [2] = experiment: Antimicrobial activity against Candida albicans 855-653 measured after 14 days by two-fold serial dilution method; assay type: functional
Candida albicans [3] = experiment: Bactericidal activity against Candida albicans 855-653 measured after 4 hrs; assay type: functional; procedure, shortened: as §1
Staphylococcus aureus [4] = experiment: Bactericidal activity against Staphylococcus aureus 209p measured after 4 hrs; assay type: functional; procedure, shortened: as §1
Escherichia coli [5] = experiment: Antimicrobial activity against Escherichia coli CDC F-50 measured every 24 hrs for 5 days by two-fold serial dilution method; assay type: functional
Bacillus cereus [6] = experiment: Antimicrobial activity against Bacillus cereus ATCC 8035 measured every 24 hrs for 5 days by two-fold serial dilution method; assay type: functional
Aspergillus niger [7] = experiment: Bactericidal activity against Aspergillus niger BKMF-1119 measured after 4 hrs; assay type: functional, organism-based; procedure, shortened: as §1
Pseudomonas aeruginosa [8] = experiment: Bactericidal activity against Pseudomonas aeruginosa ATCC 9027 measured after 4 hrs; assay type: functional; procedure, shortened: as §1
Pseudomonas aeruginosa [9] = experiment: Antimicrobial activity against Pseudomonas aeruginosa ATCC 9027 measured every 24 hrs for 5 days by two-fold serial dilution method; assay type: functional
Bacillus cereus [10] = experiment: Bactericidal activity against Bacillus cereus ATCC 8035 measured after 4 hrs; assay type: functional; procedure, shortened: as §1
Staphylococcus aureus [11] = experiment: Antimicrobial activity against Staphylococcus aureus 209p measured every 24 hrs for 5 days by two-fold serial dilution method; assay type: functional
[12] = tested on: Trichophyton mentagrophytes; experiment: Antimicrobial activity against Trichophyton mentagrophytes var. gypseum 1773 measured after 14 days by two-fold serial dilution method; assay type: functional
[13] = tested on: Trichophyton mentagrophytes var. granulosum; experiment: Bactericidal activity against Trichophyton mentagrophytes var. granulosum 1773 measured after 4 hrs; assay type: functional; procedure, shortened: as §1
Aspergillus niger [14] = experiment: Antimicrobial activity against Aspergillus niger BKMF-1119 measured after 14 days by two-fold serial dilution method; assay type: functional, organism-based

Row | Structure (SMILES) | MIC (Escherichia coli [1]) | MIC (Candida albicans [2]; 855-653, 336 h) [µM] | MIC (Candida albicans [3]) | MIC (Staphylococcus aureus [4]) | MIC (Escherichia coli [5]) | MIC (Bacillus cereus [6]) | MIC (Aspergillus niger [7]) | MIC (Pseudomonas aeruginosa [8]) | MIC (Pseudomonas aeruginosa [9]) | MIC (Bacillus cereus [10]; ATCC 8035, 4 h) [µM] | MIC (Staphylococcus aureus [11]) | MIC [12] | MIC [13] | MIC (Aspergillus niger [14]) | MIC (Escherichia coli [1]; CDC F-50, 4 h) [µM] | MIC (Pseudomonas aeruginosa [8]; ATCC 9027, 4 h) [µM] | MIC (Candida albicans [3]; 855-653, 4 h) [µM] | MIC (Bacillus cereus [10]) | MIC (Candida albicans [2])
1 | CC[N+](C)(C)CCNC(c1cc(C(C)(C)C)c(O)c(C(C)(C)C)c1)P(=O)(OC(C)C)OC(C)C (stereo not given) | inactive | 432 | inactive | 108 µM | inactive | 216 µM | inactive | inactive | inactive | 216 | 108 µM | inactive | inactive | inactive |  |  |  |  | 
2 | CCn1cc(C(=O)O)c(=O)c2cc(F)c(N3CCNCC3)cc21 [NORFLOXACIN] |  |  |  | 7.5 µM (≈ 2.4 µg/mL) | 4.7 µM (≈ 1.5 µg/mL) | 25 µM (≈ 7.98 µg/mL) |  |  | 9.4 µM (≈ 3 µg/mL) | 50 (≈ 16 µg/mL) | 7.5 µM (≈ 2.4 µg/mL) |  |  |  | 4.7 (≈ 1.5 µg/mL) | 48.8 (≈ 15.6 µg/mL) |  |  | 
3 | CCCCCCCCCCCCCCCC[N+](C)(C)CCCNC(=O)CCc1cc(C(C)(C)C)c(O)c(C(C)(C)C)c1 | inactive | 187 |  | inactive | inactive | 375 µM | inactive | inactive | inactive | 375 | 47 µM | inactive | inactive | inactive |  |  | 375 |  | 
4 | CC[N+](C)(C)CCNC(=O)CCc1cc(C(C)(C)C)c(O)c(C(C)(C)C)c1 | inactive | 68.5 | inactive | inactive | inactive | inactive | inactive | inactive | inactive |  | inactive | inactive | inactive | inactive |  |  |  | inactive | 
5 | CCCCCCCCCCCCCCCC[N+](C)(C)CCNC(=O)CCc1cc(C(C)(C)C)c(O)c(C(C)(C)C)c1 | inactive | 383 |  | inactive | inactive | 383 µM | inactive | inactive | inactive |  | 95.7 µM | inactive | inactive | inactive |  |  | 383 | inactive | 
6 | CCOP(=O)(OCC)C(NCC[N+](C)(C)Cc1ccccc1)c1cc(C(C)(C)C)c(O)c(C(C)(C)C)c1 (stereo not given) | inactive | 177 |  | 407 µM | inactive | 6.4 µM | inactive | inactive | inactive | 102 | 51 µM | inactive | inactive | inactive |  |  | 177 |  | 
7 | CCCCCCCCCCCC[N+](C)(C)CCNC(=O)CCc1cc(C(C)(C)C)c(O)c(C(C)(C)C)c1 | inactive | 419 |  | 52.4 µM | inactive | 419 µM | inactive | inactive | inactive | 419 | 52.4 µM | inactive | inactive | inactive |  |  | 419 |  | 
8 | CC(C)OP(=O)(OC(C)C)C(NCCC[N+](C)(C)Cc1ccccc1)c1cc(C(C)(C)C)c(O)c(C(C)(C)C)c1 (stereo not given) | inactive |  | inactive | 95.3 µM | inactive | 95.3 µM | inactive | inactive | inactive | 95.3 | 95.3 µM | inactive | inactive | inactive |  |  |  |  | inactive
9 | CCOP(=O)(OCC)C(NCC[N+](C)(C)CC)c1cc(C(C)(C)C)c(O)c(C(C)(C)C)c1 (stereo not given) | inactive |  | inactive | 56.8 µM | inactive | 56.8 µM | inactive | inactive | inactive | 56.8 | 56.8 µM | inactive | inactive | inactive |  |  |  |  | inactive
